Measured values published in PMC9399017 (European Journal of Drug Metabolism and Pharmacokinetics, 2022).
“And” between values parts separate entries of the source, which are not always exact repeats. Identical values can stand only once. One block for each compound: values may come before it.

Legend:
[1] = Population pharmacokinetic; format: in vivo, human (patients with advanced cancers); conditions: for Duration of constant (zero-order) release into depot, D1, capsule, Estimate (% RSE): hard gelatin capsule
How it was run: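 Patients took immediate-release capsules or film-coated tablets orally. Sampling was intensive in cycle 1 and sparse for up to 5 cycles. Lithium-heparin blood was processed to plasma within about 30 min, protein-precipitated, and measured by validated LC-MS/MS (2.00‒500 ng/mL; LLOQ 2.00 ng/mL). FOCE-I mixed-effects fits tested 1–3-compartment models with fixed allometric weight exponents and per-cycle interoccasion variability. Percentiles came from bootstrap.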

CYP3A = conditions: humans; cited from earlier work
[2] = test system: major CYP isoenzymes, including CYP3A4; conditions: in vitro; cited from earlier work
[3] = between-subject variability, NONMEM estimate
[4] = between-subject variability, bootstrap
[5] = final PopPK model, NONMEM estimate

Dose proportionality (post hoc ETA versus dose) ([1]; 5 to 30 mg lucitanib, visual inspection): consistent with dose proportionality
Effect of co-administration of fulvestrant on lucitanib pharmacokinetics ([1]; 17 of 403 patients with concomitant fulvestrant): no effect
Residual error (proportional), Estimate (% RSE) ([1]; NONMEM estimate): 33.6% (2.30%)
CL/F BSV (log-proportional), Estimate (% RSE) [1, 3]: 47.8% (5.69%)
D1 BSV (log-proportional), Estimate (% RSE) [1, 3]: 60.1% (18.6%)
Vc/F BSV (log-proportional), Estimate (% RSE) [1, 3]: 58.6% (6.97%)
Vp/F BSV (log-proportional), Estimate (% RSE) [1, 3]: 76.7% (9.10%)
CL/F BSV (log-proportional), Bootstrap median (2.5th, 97.5th percentile) [1, 4]: 47.5% (42.8%, 53.2%)
D1 BSV (log-proportional), Bootstrap median (2.5th, 97.5th percentile) [1, 4]: 58.7% (41.3%, 75.8%)
Vc/F BSV (log-proportional), Bootstrap median (2.5th, 97.5th percentile) [1, 4]: 58.9% (51.3%, 67.5%)
Vp/F BSV (log-proportional), Bootstrap median (2.5th, 97.5th percentile) [1, 4]: 75.2% (60.0%, 88.8%)
Residual error (proportional), Bootstrap median (2.5th, 97.5th percentile) ([1]; bootstrap): 33.5% (32.0%, 34.8%)
Duration of constant release into depot for capsule, D1, Bootstrap median (2.5th, 97.5th percentile) ([1]; capsule, nonparametric bootstrap): 0.812 (0.629, 0.956) h
Effect of concomitant proton pump inhibitors on lucitanib absorption ([1]; concomitant PPI): no clinically significant effect
Ratio of F with concomitant PPI/without PPI, 95% CI ([1]; concomitant proton pump inhibitor, n = 152, not significant): 0.83–1.08
Reduction in F with concomitant PPI (estimated effect size) ([1]; concomitant proton pump inhibitor, not clinically significant): 6.5%
CL/F and Vc/F correlation, Estimate (% RSE) ([1]; correlation of random effects, NONMEM estimate): 0.596 (6.30%)
CL/F and Vc/F correlation, Bootstrap median (2.5th, 97.5th percentile) ([1]; correlation of random effects, bootstrap): 0.595 (0.469, 0.721)
Duration of zero-order release, D1, tablet ([1]; film-coated tablet, final PopPK model): 0.243 h
Apparent central volume, Vc/F, Estimate (% RSE) [1, 5]: 63.8 (5.08%) L/70 kg
Apparent distribution clearance, Q/F, Estimate (% RSE) [1, 5]: 6.23 (8.41%) L/h/70 kg
Apparent peripheral volume, Vp/F, Estimate (% RSE) [1, 5]: 69.1 (6.81%) L/70 kg
Effect of formulation on D1 (tablet to capsule ratio), Estimate (% RSE) [1, 5]: 0.299 (19.4%)
First-order absorption rate constant, Ka, Estimate (% RSE) [1, 5]: 4.86 1/h and 4.86 (12.6%) 1/h
Apparent clearance, CL/F, Estimate (% RSE) ([1]; final PopPK model, NONMEM estimate, oral 5-30 mg QD, 403 patients): 1.90 (2.75%) L/h/70 kg
Duration of constant (zero-order) release into depot, D1, capsule, Estimate (% RSE) ([1]; final PopPK model): 0.814 (22.2%) h
Duration of constant (zero-order) release into depot, D1, capsule, Estimate (% RSE) ([1]; final PopPK model, listed as Lucitanib): 0.814 h
half-life ([1]; human, plasma, oral): 8.58 min
Apparent central volume, Vc/F, Bootstrap median (2.5th, 97.5th percentile) ([1]; nonparametric bootstrap): 63.4 (57.3, 70.6) L/70 kg
Apparent distribution clearance, Q/F, Bootstrap median (2.5th, 97.5th percentile) ([1]; nonparametric bootstrap): 6.30 (5.29, 7.72) L/h/70 kg
Apparent peripheral volume, Vp/F, Bootstrap median (2.5th, 97.5th percentile) ([1]; nonparametric bootstrap): 68.9 (61.0, 79.1) L/70 kg
Effect of formulation on D1 (tablet to capsule ratio), Bootstrap median (2.5th, 97.5th percentile) ([1]; nonparametric bootstrap): 0.343 (0.178, 0.630)
First-order absorption rate constant, Ka, Bootstrap median (2.5th, 97.5th percentile) ([1]; nonparametric bootstrap): 4.77 (2.94, 8.21) 1/h
Apparent clearance, CL/F, Bootstrap median (2.5th, 97.5th percentile) ([1]; nonparametric bootstrap, 1000 replicates): 1.90 (1.80, 2.00) L/h/70 kg
D1 values, both immediate-release formulations ([1]; tablet and capsule): < 1 h
D1 shorter for tablets versus capsules ([1]; tablet vs capsule): 70%
SMILES: CNC(=O)c1cccc2cc(Oc3ccnc4cc(OCC5(N)CC5)c(OC)cc34)ccc12 [lucitanib]
Variance in Vc/F explained by body weight ([1]; present dataset): 11%

SMILES: C[C@]12CC[C@@H]3c4ccc(O)cc4C[C@@H](CCCCCCCCC[S+]([O-])CCCC(F)(F)C(F)(F)F)[C@H]3[C@@H]1CC[C@@H]2O (stereo partly drawn) [Fulvestrant, fulvestrant]
Change in exposure to a CYP3A substrate (midazolam) (CYP3A): nor did it change the exposure
Inhibition of major CYP isoenzymes [2]: did not significantly inhibit
